Screening data as filed in PubChem BioAssay.
Most compounds without a hit are left out; they make up all but 2.3% or so of the library.
TRPC4 PAM = allosterically enhances the mouse TRPC4 cation channel. Q9QUQ5. 0.42% of 310,000 active. AID 2227. HEK293 TRPC4beta/mu-opioid, DAMGO EC20, Fluo-4 Ca2+ flux; stronger effect = higher value. B-score at 10 µM;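 active = B-score of calcium response area above 5 SD of library B-scores, with initial fluorescence ratio within 5 SD of library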;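 also: B-score of integrated fluorescence ratio over time as area under calcium response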
Target sequence (Q9QUQ5 whole entry, looked up): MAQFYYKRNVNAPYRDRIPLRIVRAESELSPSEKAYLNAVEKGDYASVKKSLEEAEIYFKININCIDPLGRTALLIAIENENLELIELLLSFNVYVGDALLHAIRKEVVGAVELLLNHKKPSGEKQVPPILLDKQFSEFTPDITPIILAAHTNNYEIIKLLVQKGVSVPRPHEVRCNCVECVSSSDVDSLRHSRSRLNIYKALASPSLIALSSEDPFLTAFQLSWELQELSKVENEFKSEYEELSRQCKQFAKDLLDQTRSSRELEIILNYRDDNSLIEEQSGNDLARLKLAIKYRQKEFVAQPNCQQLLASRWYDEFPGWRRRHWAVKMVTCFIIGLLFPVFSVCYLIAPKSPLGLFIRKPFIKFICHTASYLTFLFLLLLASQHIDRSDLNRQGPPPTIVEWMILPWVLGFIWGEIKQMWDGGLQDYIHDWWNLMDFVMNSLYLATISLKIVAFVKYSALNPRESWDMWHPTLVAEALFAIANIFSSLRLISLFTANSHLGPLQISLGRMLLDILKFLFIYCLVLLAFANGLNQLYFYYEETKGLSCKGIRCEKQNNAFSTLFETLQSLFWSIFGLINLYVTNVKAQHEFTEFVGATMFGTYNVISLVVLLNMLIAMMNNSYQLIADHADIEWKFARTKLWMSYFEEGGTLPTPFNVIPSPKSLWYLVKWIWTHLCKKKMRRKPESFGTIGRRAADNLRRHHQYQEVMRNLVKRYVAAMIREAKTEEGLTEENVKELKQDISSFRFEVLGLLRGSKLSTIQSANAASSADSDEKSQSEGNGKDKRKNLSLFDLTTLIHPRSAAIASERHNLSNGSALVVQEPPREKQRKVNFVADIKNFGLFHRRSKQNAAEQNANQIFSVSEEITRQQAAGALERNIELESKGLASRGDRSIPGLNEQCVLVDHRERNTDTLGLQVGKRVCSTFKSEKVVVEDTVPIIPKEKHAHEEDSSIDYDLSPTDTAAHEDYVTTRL
TRPC6 inhibitor = inhibitors of mouse TRPC6 channel; B-score at 10 µM; 1.1% of 310,000 active; AID 2553; Q61143; HEK293-TRPC6, membrane potential dye, ACh-evoked depolarization; stronger effect = lower value;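 active = B-score under library mean minus 3 SD, initial fluorescence not abnormally high, positive integrated signal ratio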;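 also: B-score derived from integrated fluorescence ratio over the kinetic read; more negative B-score means stronger inhibition of depolarization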
TRPC6 activator = activates the mouse TRPC6 cation channel; Q61143; HEK293-TRPC6 membrane potential dye fluorescence; stronger effect = higher value; B-score at 10 µM; 0.13% of 310,000 active; AID 2550;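 active = B-score of the integrated fluorescence ratio above library mean plus 3 SD, and starting fluorescence ratio within library mean plus 5 SD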;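 also: higher score means more depolarization so channel activation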
TRPC4 act = activators of mouse TRPC4 channel; Q9QUQ5; HEK293 TRPC4beta/mu-opioid, Fluo4 calcium fluorescence; stronger effect = higher value; B-score at 10 µM; 0.49% of 310,000 active; AID 2237;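 active = B-score above 5 SD of library B-scores, and initial fluorescence ratio not above library mean plus 5 SD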;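 also: positive B-score marks a calcium rise read as TRPC4 activation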
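Test system: HEK293 cells stably co-expressing mouse TRPC4beta and mu-opioid receptor | Schedule: Fluo4 dye loading 45 min at room temperature, 110 s recording | Measured by: Kinetic Fluo4 calcium fluorescence, 5 s baseline at 1 Hz | Evaluation: B score of integrated ratio | Controls: Buffer (low) and maximal DAMGO (high)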
TRPC4 block = blocks the mouse TRPC4 cation channel; 0.39% of 300,000 active; AID 2247; B-score at 10 µM; Q9QUQ5; HEK293 TRPC4beta/mu-opioid, DAMGO-evoked Fluo4 calcium flux; stronger effect = lower value;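 active = B-score over 3 SD under the library average, no early fluorescence shift, positive overall ratio signal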
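Assay system: TRPC4beta/mu-opioid receptor HEK293 cell line; compound dosing: single concentration per test compound; detection: Fluo4 Ca2+ flux fluorescence; evaluation: per-well B score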
TRPC4 spec 2 = second selectivity test of TRPC6 inhibitors: effect on mouse TRPC4. shares compounds with TRPC6 inhibitor. HEK293 TRPC4/MOR, membrane potential dye fluorescence; channel activated by saturating DAMGO dose. inhibition, % at 10 µM. 42% of 920 active;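 active = compounds whose fluorescence signal differed from control wells by over 3 SD, either direction, in both duplicate plates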
TRPC4 spec = selectivity of TRPC6 inhibitors: effect on mouse TRPC4 | shares compounds with TRPC6 inhibitor | HEK293 TRPC4/mu-opioid, membrane potential fluorescence | activity change, negative = inhibition, % at 10 µM | 61% of 920 active | AID 2777;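 active = rise or fall in signal beyond 3 SD of buffer-only wells in both replicate plates, either sign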;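 also: integrated kinetic ratio of fluorescence range over baseline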
HEK293 MPD ctr 2-1 = parental HEK293 nonspecific activity of TRPC6 inhibitors, second screen; 31% of 920 active; AID 2779; shares compounds with TRPC6 inhibitor; signal change vs control, % at 10 µM; parental HEK293 membrane potential dye fluorescence; maximal acetylcholine challenge after compound addition;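 active = membrane potential signal moving either way by over 3 SD of the maximum-effect control, in both duplicate plates, meaning non-specific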
HEK293 MPD ctr-1 = counter-screen for TRPC6 inhibitors: effect in parental HEK293 cells | shares compounds with TRPC6 inhibitor | parental HEK293 membrane potential dye fluorescence | membrane potential signal change, % at 10 µM | 60% of 920 active | AID 2780;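 active = membrane potential signal shifting up or down by more than 3 SD of buffer-only wells, on both duplicate plates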
HEK293 MPD ctr-2 = checks TRPC6 modulator effects in parental HEK293 cells; 51% of 2,400 active; membrane potential dye fluorescence; membrane potential signal change, % at 10 µM; shares compounds with TRPC6 inhibitor;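 active = membrane potential signal moves up or down beyond 5 SD from buffer-only wells, on both duplicate plates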
HEK293 MPD ctr 2-2 = second check of TRPC6 modulator effects in parental HEK293 cells. shares compounds with TRPC6 inhibitor. membrane potential dye fluorescence; after compound, maximal acetylcholine stimulation. inhibition, % at 10 µM. 14% of 2,400 active. AID 488926;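 active = membrane potential signal drops by more than 5 SD from the mean control signal, in both duplicate plates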;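 also: plate controls were acetylcholine ECmax control wells for no effect and buffer only wells for full effect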
TRPC4 ctr mod = tests whether TRPC6 modulators also affect mouse TRPC4 | shares compounds with TRPC6 inhibitor | AID 488927 | HEK293 TRPC4/mu-opioid, membrane potential fluorescence | percent change from control (negative = decrease, positive = increase), % at 10 µM | 69% of 2,400 active;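 active = membrane potential signal moved up or down beyond 5 SD of buffer control wells, in both duplicate plates, actives on both sides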;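 also: plate controls were assay buffer wells for no effect and DAMGO maximal-effect wells for full effect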
TRPC4 ctr inh 2 = second check of whether TRPC6 modulators also affect mouse TRPC4. shares compounds with TRPC6 inhibitor. HEK293 TRPC4/mu-opioid, membrane potential dye fluorescence; stimulated with maximal-effect DAMGO. inhibition, % at 10 µM. 55% of 2,400 active;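 active = drop in membrane potential signal beyond 5 SD of the control wells in both duplicate plates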;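 also: TRPC4 counter screen for TRPC6 hits run under conditions tuned for TRPC6 not TRPC4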
TRPC6 block conf = confirmation of mouse TRPC6 inhibitors; shares compounds with TRPC6 inhibitor; HEK293-TRPC6, membrane potential dye, ACh-evoked depolarization; inhibition, % at 10 µM; 43% of 3,300 active; AID 488960;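 active = fluorescence ratio falls more than 5 SD below the full-stimulation control mean, in both duplicate runs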;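 also: integrated fluorescence ratio of peak minus minimum over baseline after agonist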
TRPC6 act conf = mouse TRPC6 activator confirmation; HEK293-TRPC6 membrane potential dye fluorescence, FDSS; activation, % at 10 µM; 11% of 2,800 active; shares compounds with TRPC6 inhibitor;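 active = ratio signal rise beyond 5 SD above unstimulated control wells' mean, seen in both duplicate runs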;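 also: plate controls were buffer EC0 wells for no effect and acetylcholine ECmax response for full effect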
* hit, by the source's call; i = inactive; nt = no result shown.

SMILES | TRPC4 PAM | TRPC6 inhibitor | TRPC6 activator | TRPC4 act | TRPC4 block | HEK293 MPD ctr-2 | HEK293 MPD ctr 2-2 | TRPC4 ctr mod | TRPC4 ctr inh 2 | TRPC6 block conf | TRPC6 act conf | others
COc1ccc(C(=O)C2CCCN(Cc3c(C)[nH]c4ccccc34)C2)c(OC)c1 (configuration not stated) | i | -5* | i | i | i | nt | nt | nt | nt | nt | nt
CCCn1c(N2CCN(C(=O)Nc3ccccc3)CC2)nc2ccccc21 | i | i | i | i | i | nt | nt | nt | nt | nt | nt
Cc1ccc(C)c(N2CCN(C(=O)c3nn(C)c4c3CS(=O)(=O)c3ccccc3-4)CC2)c1 | i | i | i | i | i | nt | nt | nt | nt | nt | nt
CCOC(=O)c1sc(NC(=O)CSc2n[nH]c(-c3ccncc3)n2)c(C#N)c1C | i | i | i | i | i | nt | nt | nt | nt | nt | nt
CC(C)(C)Nc1nc(N2CCCC2)nc(N2CCCC2)n1 | i | i | i | i | i | nt | nt | nt | nt | nt | nt
CCOc1ccc(Br)cc1/C=N/O | i | -5.9* | 16* | i | -6* | 124%* | i | 22%* | i | 58%* | 132%*
N=C1C(c2ccccc2)=C(O)CN1CCCO | i | i | i | i | i | nt | nt | nt | nt | nt | nt
O=C(NCCCN1CCOCC1)C(=O)N/N=C/c1ccc2c(c1)OCO2 | i | -8.3* | i | i | i | nt | nt | nt | nt | i | i | TRPC4 spec 2=i;TRPC4 spec=i;HEK293 MPD ctr 2-1=i;HEK293 MPD ctr-1=i
CCCc1nnc(SCC(=O)NC2CCCCC2)n1CCOC | i | i | i | i | i | nt | nt | nt | nt | nt | nt
CC(C)N1CC2=C(OC(N)=C(C#N)C2c2cccnc2)/C(=C/c2cccnc2)C1 (configuration not stated) | i | -5* | i | i | i | 91%* | i | i | i | i | i
CCOC(=O)c1cc2sccc2n1CC(=O)C(C)(C)C | i | i | i | i | i | nt | nt | nt | nt | nt | nt
CNCCCOc1ccc(Cl)cc1C(C)(C)C | 50* | -6* | i | i | i | i | i | i | i | i | i
Cc1ccsc1/C=N/Nc1ccc(F)cc1F | i | i | i | i | i | nt | nt | nt | nt | nt | nt
Cc1nn(C)c(C)c1CN(C(=O)C1CCC(=O)N(C2CCCCCC2)C1)C(C)C (configuration not stated) | i | i | i | i | i | nt | nt | nt | nt | nt | nt
CCOC(=O)c1c(NC(=O)COC(=O)c2ccc(O)cc2)sc(C(=O)N(C)C)c1C | i | i | i | i | i | nt | nt | nt | nt | nt | nt
Cc1ccc(OCCCNC2CCCC2)cc1 | i | i | i | i | i | nt | nt | nt | nt | nt | nt
O=C(Cc1ccc([N+](=O)[O-])cc1)Nc1ccc2c(c1)CCC2 | i | -5.2* | i | i | i | i | i | i | i | i | i
Cn1c(=O)c(C(=O)Nc2ccccn2)c(O)c2ccccc21 | i | -8.7* | i | i | i | nt | nt | nt | nt | i | i | TRPC4 spec 2=i;TRPC4 spec=-21%*;HEK293 MPD ctr 2-1=i;HEK293 MPD ctr-1=-327%*
Cc1ccccc1NC(=O)CC(O)(C(F)(F)F)C(F)(F)F | i | i | i | i | i | nt | nt | nt | nt | nt | nt
O=C(COC(=O)c1cc[n+]([O-])cc1)Nc1ccc([N+](=O)[O-])cc1Cl | i | -8.9* | i | i | i | -314%* | i | -52%* | 62%* | 44%* | i
CC(C)OCCCN1CN(S(=O)(=O)c2cccc(Cl)c2)c2nc3ccccc3nc21 | i | -5.1* | i | i | i | i | i | 9.5%* | i | i | i
CCOc1ccc(NC(=O)CN(C)C(=O)c2ccccc2SCc2c(C)noc2C)cc1OCC | i | i | i | i | i | nt | nt | nt | nt | nt | nt
N#C/C(C(=O)NCc1ccccc1)=C1/SC(Cc2ccc(Cl)cc2)C(=O)N1c1ccccc1 (configuration not stated) | i | i | i | i | i | nt | nt | nt | nt | nt | nt
Cc1ccc(C(=O)N(CCCN(C)C)c2nc3ccc(Cl)cc3s2)cc1C | i | i | i | i | i | nt | nt | nt | nt | nt | nt
O=C1C2CSCN2C(=O)CN1CCCN1CCN(C(c2ccccc2)c2ccccc2)CC1 (configuration not stated) | i | -5.3* | i | i | i | 82%* | i | 11%* | 39%* | 45%* | nt
Cc1cc(Nc2ccc3c(c2)OCCO3)c2cc(Cl)ccc2n1 | i | -5.1* | i | i | i | -83%* | i | -16%* | 44%* | i | i
CC(C)(C)c1ccc(C(=O)OCCN2CCCCC2)cc1 | i | i | 13* | i | i | 128%* | i | 26%* | 56%* | i | 66%*
CC(C)C(C(=O)NC1CCCC1)N(CC1CCCO1)C(=O)CNS(=O)(=O)c1ccc(F)cc1 (configuration not stated) | i | i | i | i | i | nt | nt | nt | nt | nt | nt
C=CCSc1nc(N)c2c3c(sc2n1)CN(C)CC3 | i | -6.5* | i | i | i | -76%* | i | -20%* | i | i | i
Cc1nc(NC(=O)c2ccc(Cl)cc2)nc2cc3c(cc12)OCO3 | i | i | i | i | i | nt | nt | nt | nt | nt | nt
